Among the data in ChEMBL document CHEMBL3228038 (J Med Chem, 1979) are Activity and inhibition values, retold here.

For data set [1], the system named is Mus musculus. The experiment in a line: Analgesic activity in Swiss Webster mouse at 4 nmol, icv after 10 to 120 mins by tail flick test. The format is functional, organism-based. In outline:
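Male Swiss Webster mice, 20-25 g. Compound given icv in 4 µL saline (working solution from ethanol/0.05 N HCl stock, evaporated under nitrogen). Agonist activity read by modified D'Amour-Smith tail-flick at intervals out to 2 h post-injection. Saline icv controls given in the same volume.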
A general note: Thermal pain tests record how soon the animal reacts.

Data set [2] has as its system Mus musculus. As to the kind of experiment: Toxicity in Swiss Webster mouse assessed as lethargic behavior at 4 nmol, icv. The data set is classed as organism-based. The note with it: in vivo, icv_or_intrathecal. In outline:
(§1)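 Male Swiss Webster mice, 20-25 g, observed after icv injection in 4 µL saline. Recorded: lethality and preceding tonic convulsions within 1.5 h, lethargy, startle reflex to hand clap, locomotor activity, and tail-flick latency.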

The test system of data set [3] is Mus musculus. As to the kind of experiment: Toxicity in icv dosed Swiss Webster mouse assessed as suppression of startle reflex to loud and abrupt auditory stimulus. The format is organism-based. To be noted: in vivo, icv_or_intrathecal. A digest of the protocol: as §1
Data set [4] concerns Mus musculus. The experiment in a line: Toxicity in icv dosed Swiss Webster mouse assessed as decrease in locomotor activity. The format is organism-based. The note with it: in vivo, icv_or_intrathecal. A digest of the protocol: as §1
The test system of data set [5] is Mus musculus. As to the kind of experiment: Toxicity in icv dosed Swiss Webster mouse assessed as change in tail flick latency. The format is organism-based. To be noted: in vivo, icv_or_intrathecal. In outline:
as §1

Data set [6] has as its system Mus musculus. The experiment in a line: Inhibition of morphine-induced analgesia in Swiss Webster mouse assessed as change in morphine ED50 at 2.4 nmol, icv after 2 hrs by tail flick test. The data set is classed as functional, organism-based.
Data set [7] has as its system Mus musculus. The experiment in a line: Toxicity in Swiss Webster mouse assessed as lethality at 4.8 nmol, icv after 1.5 hrs. The format is organism-based. To be noted: in vivo, icv_or_intrathecal. A digest of the protocol:
as §1

In data set [8] the test system is Mus musculus. The experiment in a line: Toxicity in Swiss Webster mouse assessed as tonic convulsions at 4.8 nmol, icv. The format is organism-based. To be noted: in vivo, icv_or_intrathecal. In outline: as §1
Data set [9] relates to Mus musculus. As to the kind of experiment: Toxicity in Swiss Webster mouse assessed as mortality at 2.4 nmol, icv. To be noted: in vivo, icv_or_intrathecal. The format is organism-based. A digest of the protocol:
as §1

The test system of data set [10] is Mus musculus. The experiment in a line: Toxicity in icv dosed Swiss Webster mouse assessed as lethargic behavior. The format is organism-based. To be noted: in vivo, icv_or_intrathecal. In outline:
as §1

For data set [11], the system named is Mus musculus. As to the kind of experiment: Effect on development of dependence to morphine in Swiss Webster mouse assessed as increase in naloxone ED50 for eliciting withdrawal jumping at 0.24 nmol, icv after 24 hrs relative to control. The data set is classed as functional, organism-based. A digest of the protocol:
(§2)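 Male Swiss Webster mice, 20-25 g. Given icv injection (4 µL saline vehicle) immediately after sc implantation of a 50 mg morphine or placebo pellet. At 24 and 72 h, naloxone given sc (10 mL/kg saline) and ED50 taken for precipitated withdrawal jumping (Way method). Groups of 4-5 mice per ED50.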

In data set [12] the test system is Mus musculus. As to the kind of experiment: Effect on development of dependence to morphine in Swiss Webster mouse assessed as increase in naloxone ED50 for eliciting withdrawal jumping at 0.24 nmol, icv after 72 hrs relative to control. The format is functional, organism-based. In outline: as §2

The source made the active and inactive calls. The rule behind the calls is not given here.

`O=C(O)CCCc1ccc(N(CCCl)CCCl)cc1` [CHLORAMBUCIL]: the result in the data set on Mus musculus [1] was inactive. The Activity result was “Toxic” with Mus musculus [2], “Non-toxic” in the data set with Mus musculus [3], “Toxic” with Mus musculus [4] and “Non-toxic” in the data set on Mus musculus [5]. For the same compound, the inhibition entry with Mus musculus [6] was “inactive”.

On to `Oc1ccc2c3c1O[C@H]1[C@H](N(CCCl)CCCl)CC[C@@]4(O)[C@@H](C2)N(CC2CC2)CC[C@]314`, for which the Activity result is on record as “Toxic” with Mus musculus [7]; “Toxic” with Mus musculus [8]; “Toxic” with Mus musculus [9]; “Toxic” in the data set with Mus musculus [10]; “Non-toxic” with Mus musculus [3]; “Toxic” in the data set on Mus musculus [4]. The Activity entry with Mus musculus [5] is reported as “Non-toxic”.

Turning to `O=C1CC[C@@]2(O)[C@H]3Cc4ccc(O)c5c4[C@@]2(CCN3CC2CC2)[C@H]1O5`, the inhibition result in the data set with Mus musculus [6] was “inactive”. In addition, the outcome in the data set on Mus musculus [11] and in the data set on Mus musculus [12] was inactive.
